Measured values published in ChEMBL document CHEMBL2413015, “Synthesis, evaluation and molecular dynamics study of some new 4-aminopyridine semicarbazones as an antiamnesic and cognition enhancing agents” (Bioorg Med Chem, 2013).
pIC50, pKi: −log10 of the molar value.

Legend:
Rattus norvegicus [1] = experiment: Activity at AChE in Charles Foster rat prefrontal cortex assessed as substrate hydrolyzed per mg of protein at 10 mg/kg, po for 8 days by Ellman's method (reference value: 45.83 +/- 0.94 mol/min); assay type: functional
Cholinesterase [2] = molecular target: T1, Cholinesterase (Homo sapiens, UniProt P06276); experiment: Competitive inhibition of human serum BChE using butyrylthiocholine iodide as substrate by Lineweaver-Burk plot analysis
T1 sequence (P06276 whole entry): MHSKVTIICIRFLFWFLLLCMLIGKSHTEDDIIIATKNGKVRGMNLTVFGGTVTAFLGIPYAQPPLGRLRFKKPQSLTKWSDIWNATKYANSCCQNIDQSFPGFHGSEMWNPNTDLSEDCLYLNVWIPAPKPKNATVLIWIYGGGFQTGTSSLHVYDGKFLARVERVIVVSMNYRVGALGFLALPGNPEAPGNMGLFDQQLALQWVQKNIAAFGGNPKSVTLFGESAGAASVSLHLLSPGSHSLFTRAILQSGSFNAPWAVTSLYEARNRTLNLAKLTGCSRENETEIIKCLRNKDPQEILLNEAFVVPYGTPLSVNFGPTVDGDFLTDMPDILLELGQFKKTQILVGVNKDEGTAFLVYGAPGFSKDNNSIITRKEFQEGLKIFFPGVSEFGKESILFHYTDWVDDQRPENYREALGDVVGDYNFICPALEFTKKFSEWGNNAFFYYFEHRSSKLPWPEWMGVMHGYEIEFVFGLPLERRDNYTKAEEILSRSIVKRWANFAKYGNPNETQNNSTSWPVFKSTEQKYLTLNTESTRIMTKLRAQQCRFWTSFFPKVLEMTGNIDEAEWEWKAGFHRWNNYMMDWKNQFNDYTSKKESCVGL
Method in brief: (§1)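 Ellman assay in phosphate buffer pH 8 with a fixed amount of cholinesterase. Thiocholine substrate was varied from below to above, but near, Km, with or without inhibitor. Inhibition type was assigned from Lineweaver–Burk plots.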

Rattus norvegicus [3] = experiment: (§2) Cognitive enhancing effect in Charles Foster rat assessed as reversal of scopolamine-induced amnesia measured as transfer latency at 5 mg/kg, po for 8 days administered 1 hr prior to scopolamine-challenge on day 7 measured on day 8 by elevated plus maze test (reference value: 62.17 +/- 0.47 seconds); assay type: functional
Rattus norvegicus [4] = experiment: Cognitive enhancing effect in Wistar rat assessed as reversal of learning impairment measured as transfer latency at 5 mg/kg, po for 8 days measured on second day of test by elevated plus maze test (reference value: 66.824 +/- 0.47 seconds); assay type: functional
Method in brief: (§3)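 Oral dosing at 5 or 10 mg/kg for 8 days, suspended in 0.3% carboxymethyl cellulose; vehicle-treated controls. Transfer latency on elevated plus maze measured on first and second days of exposure (treatment days 7 and 8). Mean ± SEM, n = 6, one-way ANOVA versus vehicle control.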

Acetylcholinesterase [5] = molecular target: T2, Acetylcholinesterase (Electrophorus electricus, UniProt O42275); experiment: Competitive inhibition of electric eel AChE using acetylthiocholine iodide as substrate by Lineweaver-Burk plot analysis; method in brief: as §1
T2 sequence (O42275 whole entry): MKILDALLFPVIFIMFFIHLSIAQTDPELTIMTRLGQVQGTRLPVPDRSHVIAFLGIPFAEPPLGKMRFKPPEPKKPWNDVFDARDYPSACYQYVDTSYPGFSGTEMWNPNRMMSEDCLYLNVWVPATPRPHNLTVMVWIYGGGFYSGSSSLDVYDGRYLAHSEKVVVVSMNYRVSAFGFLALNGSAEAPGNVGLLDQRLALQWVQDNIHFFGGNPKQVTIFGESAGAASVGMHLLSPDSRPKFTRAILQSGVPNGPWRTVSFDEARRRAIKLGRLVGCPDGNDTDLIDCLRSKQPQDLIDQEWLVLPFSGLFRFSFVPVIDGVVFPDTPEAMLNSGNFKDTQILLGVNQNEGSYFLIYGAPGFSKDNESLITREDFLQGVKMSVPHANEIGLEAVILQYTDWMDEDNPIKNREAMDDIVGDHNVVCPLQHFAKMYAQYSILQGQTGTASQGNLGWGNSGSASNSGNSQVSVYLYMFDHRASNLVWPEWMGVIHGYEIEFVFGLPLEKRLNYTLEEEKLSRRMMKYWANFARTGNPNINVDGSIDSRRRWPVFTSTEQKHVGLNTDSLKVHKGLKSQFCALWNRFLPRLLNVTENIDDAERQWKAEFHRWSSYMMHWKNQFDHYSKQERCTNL

Rattus norvegicus [6] = experiment: (§4) Cognitive enhancing effect in Charles Foster rat assessed as reversal of scopolamine-induced amnesia measured as transfer latency at 10 mg/kg, po for 8 days administered 1 hr prior to scopolamine-challenge on day 7 measured on same day by elevated plus maze test (reference value: 67.83 +/- 0.94 seconds); assay type: functional
Rattus norvegicus [7] = experiment: Cognitive enhancing effect in po dosed Wistar rat assessed as reversal of learning impairment measured as transfer latency administered for 8 days by elevated plus maze test; assay type: functional, organism-based; method in brief: as §3
Rattus norvegicus [8] = experiment: Toxicity in albino rat assessed as change in normal behavioral response upto 100 mg/kg after 30 mins to 48 hrs; assay type: organism-based; set-up: dose 100 mg/kg; conditions: in vivo
Method in brief: (§5)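 Acute toxicity followed OECD guidelines. Nulliparous, non-pregnant female albino rats (120–150 g) were fasted overnight with water ad libitum. Graded oral doses up to 100 mg/kg were given in 0.3% carboxymethyl cellulose. Rats were observed continuously for 30 min, at 2 h and up to 48 h for behavioural or autonomic changes, tremors, convulsions, salivation, diarrhoea, sleep, lacrimation, cardiovascular signs, feeding and mortality.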

Acetylcholinesterase [9] = molecular target: T2, Acetylcholinesterase; experiment: Inhibition of electric eel AChE using acetylthiocholine iodide as substrate preincubated for 20 mins prior to substrate addition by Ellman's method; conditions: for pIC50: read-out: IC50; for IC50: read-out: pIC50 (converted)
Rattus norvegicus [10] = experiment: as §2, with “10” for “5”; assay type: functional
Rattus norvegicus [11] = experiment: Cognitive enhancing effect in Wistar rat assessed as reversal of learning impairment measured as transfer latency at 10 mg/kg, po for 8 days measured on second day of test by elevated plus maze test (reference value: 66.824 +/- 0.47 seconds); assay type: functional; method in brief: as §3
Rattus norvegicus [12] = experiment: Toxicity in albino rat assessed as mortality upto 100 mg/kg after 30 mins to 48 hrs; assay type: organism-based; set-up: dose 100 mg/kg; conditions: in vivo; method in brief: as §5
[13] = Selectivity ratio of IC50 for human serum BChE to IC50 for electric eel AChE
Method in brief: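 Ratio of IC50 (BChE) to IC50 (AChE). Both came from Ellman assays at 0.1 M phosphate pH 8.0 and 0.02 unit/mL enzyme: AChE (stock in phosphate buffer) with acetylthiocholine, human serum BChE (stock in 0.1% gelatine) with butyrylthiocholine.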

Rattus norvegicus [14] = experiment: Cognitive enhancing effect in Wistar rat assessed as reversal of learning impairment measured as transfer latency at 10 mg/kg, po for 8 days measured on first day of test by elevated plus maze test (reference value: 70.846 +/- 0.76 seconds); assay type: functional; method in brief: as §3
Rattus norvegicus [15] = experiment: as §4, with “5” for “10”; assay type: functional
Rattus norvegicus [16] = experiment: Activity at AChE in Charles Foster rat prefrontal cortex assessed as substrate hydrolyzed per mg of protein at 5 mg/kg, po for 8 days by Ellman's method (reference value: 45.83 +/- 0.94 mol/min); assay type: functional
Rattus norvegicus [17] = experiment: Activity at AChE in Charles Foster rat hypothalamus assessed as substrate hydrolyzed per mg of protein at 5 mg/kg, po for 8 days by Ellman's method (reference value: 40.50 +/- 0.76 mol/min); assay type: functional
Rattus norvegicus [18] = experiment: Activity at AChE in Charles Foster rat hypothalamus assessed as substrate hydrolyzed per mg of protein at 10 mg/kg, po for 8 days by Ellman's method (reference value: 40.50 +/- 0.76 mol/min); assay type: functional
Rattus norvegicus [19] = experiment: Activity at AChE in Charles Foster rat hippocampus assessed as substrate hydrolyzed per mg of protein at 5 mg/kg, po for 8 days by Ellman's method (reference value: 47.50 +/- 0.84 mol/min); assay type: functional
Rattus norvegicus [20] = experiment: Cognitive enhancing effect in Wistar rat assessed as reversal of learning impairment measured as transfer latency at 5 mg/kg, po for 8 days measured on first day of test by elevated plus maze test (reference value: 70.846 +/- 0.76 seconds); assay type: functional; method in brief: as §3
Cholinesterase [21] = molecular target: T1, Cholinesterase; experiment: Inhibition of human serum BChE using butyrylthiocholine iodide as substrate preincubated for 20 mins prior to substrate addition by Ellman's method
Method in brief: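 Human serum BChE was dissolved in 0.1% gelatine. The final mix held 0.1 M phosphate pH 8.0, DTNB, 0.02 unit/mL enzyme and butyrylthiocholine iodide. Five inhibitor concentrations spanning 20–80% inhibition were preincubated with enzyme for 20 min at 37 °C, then substrate was added. Rate was read at 412 nm over 5 min against an enzyme-free blank. Each point was run in triplicate, and IC50 was read graphically from log concentration–% inhibition curves.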

Rattus norvegicus [22] = experiment: Activity at AChE in Charles Foster rat hippocampus assessed as substrate hydrolyzed per mg of protein at 10 mg/kg, po for 8 days by Ellman's method (reference value: 47.50 +/- 0.84 mol/min); assay type: functional
Cholinesterase [23] = molecular target: T1, Cholinesterase; experiment: Non competitive inhibition of human serum BChE using butyrylthiocholine iodide as substrate by Lineweaver-Burk plot analysis; method in brief: as §1

| Compound | Activity (Rattus norvegicus [1]) [mol/min] | Time (Rattus norvegicus [3]) [s] | Time (Rattus norvegicus [4]) [s] | pKi (Acetylcholinesterase [5]) | Time (Rattus norvegicus [6]) [s] | Activity (Rattus norvegicus [7]) | Activity (Rattus norvegicus [8]) | pIC50 (Acetylcholinesterase [9]) | Time (Rattus norvegicus [10]) [s] | Time (Rattus norvegicus [11]) [s] | Activity (Rattus norvegicus [12]) | Time (Rattus norvegicus [14]) [s] | Time (Rattus norvegicus [15]) [s] | Activity (Rattus norvegicus [16]) [mol/min] | Activity (Rattus norvegicus [17]) [mol/min] | Activity (Rattus norvegicus [18]) [mol/min] | Activity (Rattus norvegicus [19]) [mol/min] | Time (Rattus norvegicus [20]) [s] | pIC50 (Cholinesterase [21]) | Activity (Rattus norvegicus [22]) [mol/min] | further results |
| --- | --- | --- | --- | --- | --- | --- | --- | --- | --- | --- | --- | --- | --- | --- | --- | --- | --- | --- | --- | --- | --- |
| O=C(N/N=C/c1ccccc1)Nc1ccncc1 | 40.5 | 69.33 | 53.33 | 4.05 | 70.33 | Dose-dependent effect | Non-toxic | 4.08 | 66.17 | 51 | Non-toxic | 58.33 | 74.17 | 42.03 | 36.5 | 35.83 | 42.33 | 59.17 | 3.07 | 41 | pKi (Cholinesterase [2]): 3.16; Ratio IC50 [13]: 10.3 |
| COc1cc2c(cc1OC)C(=O)C(CC1CCN(Cc3ccccc3)CC1)C2 (stereo not drawn) [DONEPEZIL] | 28.24 | 55.42 | 39.1 |  | 61.25 | Dose-dependent effect |  |  | 53.86 | 37.67 |  | 43.17 | 64.2 | 31.25 | 28.54 | 26.82 | 32.38 | 45.14 |  | 30.86 |  |
| NNC(=O)Nc1ccncc1 | 42.17 | 71.83 | 60.5 |  | 75.5 | Dose-dependent effect | Non-toxic | 3.68 | 69.83 | 59.33 | Non-toxic | 64 | 78 | 42.33 | 37.47 | 37.17 | 44.5 | 65 | < 3.00 | 43.67 |  |
| COc1ccc(/C=N/NC(=O)Nc2ccncc2)cc1 | 37.83 | 65.83 | 50.5 | 4.45 | 67.83 | Dose-dependent effect | Non-toxic | 4.32 | 63.33 | 48.67 | Non-toxic | 56.33 | 70.17 | 39.5 | 35.17 | 36.83 | 40.33 | 56.17 | 3.10 | 37.5 | pKi (Cholinesterase [2]): 3.20; IC50 (Acetylcholinesterase [9]): 49 µM; Ratio IC50 [13]: 16.3 |
| NC(=O)Nc1ccncc1 | 42.5 | 75 | 61.25 |  | 77.83 | Dose-dependent effect | Non-toxic | 3.56 | 73 | 60.17 | Non-toxic | 65.12 | 80.83 | 43 | 37.5 | 37.33 | 44.5 | 66.2 | < 3.00 | 44.17 |  |
| COc1cc(/C=N/NC(=O)Nc2ccncc2)ccc1O | 35.5 | 64.5 | 46.17 | 4.69 | 65 | Dose-dependent effect | Non-toxic | 4.73 | 57.87 | 40.5 | Non-toxic | 49.67 | 68.17 | 36.62 | 35.83 | 33.67 | 39.5 | 52 | 3.28 | 36.83 | pKi (Cholinesterase [23]): 3.35; IC50 (Acetylcholinesterase [9]): 19.1 µM; Ratio IC50 [13]: 28.2 |
| COc1ccc(/C=N/NC(=O)Nc2ccncc2)cc1OC | 35.17 | 62.17 | 44.5 | 4.99 | 64.83 | Dose-dependent effect | Non-toxic | 4.90 | 57.17 | 40.5 | Non-toxic | 49.33 | 67.17 | 36.87 | 35.33 | 33.17 | 38.17 | 52.17 | 3.37 | 35.83 | pKi (Cholinesterase [2]): 3.55; Ratio IC50 [13]: 33.6 |
| O=C(N/N=C/c1ccc(O)cc1O)Nc1ccncc1 | 34.83 | 61.83 | 42.5 | 5.45 | 65.17 | Dose-dependent effect | Non-toxic | 5.37 | 57.67 | 40.33 | Non-toxic | 49.17 | 65.57 | 36.17 | 34.83 | 32.5 | 37.5 | 51 | 4.23 | 35.03 | pKi (Cholinesterase [23]): 4.14; Ratio IC50 [13]: 13.7 |
| O=C(N/N=C/c1ccccc1O)Nc1ccncc1 | 37.5 | 65 | 49.12 | 4.59 | 67.33 | Dose-dependent effect | Non-toxic | 4.49 | 63.67 | 48.15 | Non-toxic | 54.19 | 70.17 | 39.33 | 36.33 | 34.67 | 39.17 | 55.21 | 3.61 | 36.83 | pKi (Cholinesterase [23]): 3.67; IC50 (Acetylcholinesterase [9]): 33.1 µM; Ratio IC50 [13]: 7.56 |
